From ChEMBL document CHEMBL3875168, “Synthesis and apoptosis inducing studies of triazole linked 3-benzylidene isatin derivatives” (Eur J Med Chem, 2016) come the findings set out here.

The nature of series [1]: Cytotoxicity against human MDA-MB-231 cells assessed as cell growth inhibition after 48 hrs by MTT assay. Type of series: functional, cell-based. The note with it: MDA-MB-231, 48 h. An outline of the steps:
(§1)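 Cell lines (NCCS) grown in DMEM or RPMI with 10% FBS and antibiotic-antimycotic at 37 °C, 5% CO2, 90% humidity. Cells seeded at 3-5×10^3 per well, treated 48 h with serial dilutions in medium beside vehicle control. Medium replaced with MTT (0.5 mg/mL) for 4 h, absorbance read at 570 nm. IC50 taken from concentration-response curves; sunitinib served as reference.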
(Formazan colour is commonly taken as a measure of viable cells.)

Series [2] is described as follows: Cytotoxicity against human A549 cells assessed as cell growth inhibition after 48 hrs by MTT assay. Type of series: functional, cell-based. Particulars: A549, 48 h. The method, boiled down: as §1
Series [3] is described as follows: Cytotoxicity against human PC3 cells assessed as cell growth inhibition after 48 hrs by MTT assay. Type of series: functional, cell-based. Particulars: PC-3, 48 h. An outline of the steps:
as §1

Series [4] in a line: Cytotoxicity against human DU145 cells assessed as cell growth inhibition after 48 hrs by MTT assay. Type of series: functional, cell-based. The note with it: DU-145, 48 h. The method, boiled down:
as §1

Series [5] in a line: Cytotoxicity against human HeLa cells assessed as cell growth inhibition after 48 hrs by MTT assay. The series is classed as functional, cell-based. The method, boiled down:
as §1

Series [6] in a line: Cytotoxicity against human BT549 cells assessed as cell growth inhibition after 48 hrs by MTT assay. Type of series: functional, cell-based. The note with it: BT-549, 48 h. An outline of the steps: as §1
The nature of series [7]: Cytotoxicity against human RWPE1 cells assessed as cell growth inhibition after 48 hrs by MTT assay. The series is classed as toxicity, cell-based, RWPE-1.

Each structure is given as a SMILES string. Where only a bound is given, the exact number is not on record here.

By IC50 is commonly meant the point on the concentration scale where inhibition reaches its midpoint. Consider `CC(=O)c1ccc2c(c1)/C(=C/c1cccc(OCc3cn(Cc4ccccc4)nn3)c1)C(=O)N2`, for which the IC50 in series [1] was over 50 µM; in series [2], 36.3 µM; in series [3] it was over 50 µM; in series [4], over 50 µM; in series [5] it was over 50 µM; in series [6], over 50 µM.

For `COc1ccc(Cc2ccc3c(c2)/C(=C\c2cccc(OCc4cn(Cc5ccccc5)nn4)c2)C(=O)N3)cc1`, the IC50 is over 50 µM in series [1]; over 50 µM in series [2]; 32.2 µM in series [3]; over 50 µM in series [4]; over 50 µM in series [6].

With `CC(=O)c1ccc2c(c1)/C(=C\c1cccc(OCc3cn(Cc4ccccc4)nn3)c1)C(=O)N2`, the IC50 in series [1], in series [2], in series [3], in series [4], in series [5] and in series [6] was over 50 µM throughout.

For `COc1ccc(Cc2ccc3c(c2)/C(=C/c2cccc(OCc4cn(Cc5ccccc5)nn4)c2)C(=O)N3)cc1`, the IC50 is 20.4 µM in series [1]; 30.5 µM in series [2]; over 50 µM in series [3]; 6.7 µM in series [4]; 7.7 µM in series [5]; 36 µM in series [6].

As for `O=C1Nc2ccc(Cl)cc2/C1=C/c1cccc(OCc2cn(Cc3ccccc3)nn2)c1`, the IC50 in series [2] is over 50 µM; in series [3], over 50 µM; in series [4] it was 24.2 µM.

As for `O=C1Nc2ccccc2/C1=C/c1cccc(OCc2cn(Cc3ccccc3)nn2)c1`, the figures for the IC50 in series [2], in series [3] and in series [6] were 31.5 µM, 34.5 µM and over 50 µM, respectively.

Take `Cc1ccc(C(C#Cc2ccccc2)c2ccc3c(c2)/C(=C\c2cccc(OCc4cn(Cc5ccccc5)nn4)c2)C(=O)N3)cc1` (centres undefined): the IC50 was 36.6 µM in series [2]; over 50 µM in series [3]; 28.9 µM in series [4]; 32.8 µM in series [5]; over 50 µM in series [6].

For `COc1cc(Cn2cc(COc3cccc(/C=C4/C(=O)Nc5ccccc54)c3)nn2)cc(OC)c1`, the IC50 in series [1] worked out at 11.7 µM; in series [2], 26.7 µM; in series [3] it was 37.1 µM; in series [4] it was 25.6 µM; in series [5], 22 µM.

Consider `O=C1Nc2ccc(C(=O)c3ccccc3)cc2/C1=C\c1cccc(OCc2cn(Cc3ccccc3)nn2)c1`, for which the IC50 in series [1], in series [2], in series [3], in series [4], in series [5] and in series [6] was over 50 µM throughout.

In the case of `CCN(CC)CCNC(=O)c1c(C)[nH]c(/C=C2\C(=O)Nc3ccc(F)cc32)c1C` [SUNITINIB], the IC50 in series [1] worked out at 7.4 µM; in series [3] it was 12.6 µM; in series [4], 16.3 µM; in series [5] it was 10.4 µM. In series [7], the IC50 at 48 h was found to be 25.2 µM.

As for `O=C1Nc2cc(Cl)ccc2/C1=C\c1cccc(OCc2cn(Cc3ccccc3)nn2)c1`, the IC50 is over 50 µM in series [1]; over 50 µM in series [2]; over 50 µM in series [3]; 20.1 µM in series [4]; over 50 µM in series [5]; over 50 µM in series [6].

On to `O=C1Nc2ccc([N+](=O)[O-])cc2/C1=C\c1cccc(OCc2cn(Cc3ccccc3)nn2)c1`, for which the IC50 in series [1], in series [2], in series [3], in series [5] and in series [6] was over 50 µM each time.

On to `O=C1Nc2ccc(C(c3ccccc3)c3ccccc3)cc2/C1=C\c1cccc(OCc2cn(Cc3ccccc3)nn2)c1`, for which the IC50 in series [1], in series [2], in series [3], in series [4], in series [5] and in series [6] was over 50 µM in each case.

Regarding `O=C1Nc2cc(Br)ccc2/C1=C\c1cccc(OCc2cn(Cc3ccccc3)nn2)c1`, the IC50 in series [2] was 9.6 µM; in series [3], over 50 µM; in series [4] it was 5.7 µM; in series [6] it was over 50 µM.

Take `COc1cc(Cn2cc(COc3cccc(/C=C4\C(=O)Nc5ccccc54)c3)nn2)cc(OC)c1`: the IC50 was over 50 µM in series [1]; 43.3 µM in series [2]; 31.7 µM in series [3]; 33.8 µM in series [5]; over 50 µM in series [6].

As for `O=C1Nc2ccc(F)cc2/C1=C\c1cccc(OCc2cn(Cc3ccccc3)nn2)c1`, the IC50 in series [1], in series [2], in series [3], in series [5] and in series [6] was over 50 µM in each case.

`O=C1Nc2ccccc2/C1=C\c1cccc(OCc2cn(Cc3ccccc3)nn2)c1`: the IC50 was over 50 µM in series [2]; 29.5 µM in series [3]; 31.7 µM in series [4]; 32.3 µM in series [5]; over 50 µM in series [6].

Take `Cc1ccc(C(C#Cc2ccccc2)c2ccc3c(c2)/C(=C/c2cccc(OCc4cn(Cc5ccccc5)nn4)c2)C(=O)N3)cc1` (centres undefined): the IC50 in series [1], in series [2], in series [3], in series [4], in series [5] and in series [6] was over 50 µM each time.

With `O=C1Nc2ccc(Br)cc2/C1=C/c1cccc(OCc2cn(Cc3ccccc3)nn2)c1`, the IC50 is over 50 µM in series [1]; over 50 µM in series [2]; over 50 µM in series [3]; 35.1 µM in series [4]; over 50 µM in series [5]; over 50 µM in series [6].

As for `O=Cc1cccc(OCc2cn(Cc3ccccc3)nn2)c1`, the IC50 in series [1], in series [2], in series [3], in series [4], in series [5] and in series [6] was over 50 µM each time.
